Legend:
[1] = Inhibition of Mycobacterium tuberculosis H37Rv MetAP1c in presence of 50 uM Fe(2+) by Met-AMC substrate hydrolysis assay
How it was run: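 Recombinant MtMetAP1c (mapB gene) was expressed in E. coli BL21(DE3) and purified as the apoenzyme (0.5 µM). It was activated with FeCl2 50 µM plus 100 µM ascorbic acid, CoCl2 10 µM, MnCl2 20 µM or NiCl2 20 µM. Buffer was 50 mM MOPS pH 7.5 with 100 µM Met-AMC at room temperature, read by fluorescence at ex 360/em 460.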

[2] = Inhibition of Mycobacterium tuberculosis H37Rv MetAP1c in presence of 50 uM Co(2+) by Met-AMC substrate hydrolysis assay
[3] = Inhibition of Mycobacterium tuberculosis H37Rv MetAP1c in presence of 50 uM Mn(2+) by Met-AMC substrate hydrolysis assay
[4] = Inhibition of Mycobacterium tuberculosis H37Rv MetAP1c in presence of 50 uM Ni(2+) by Met-AMC substrate hydrolysis assay
[5] = Inhibition of Mycobacterium tuberculosis MetAP1c expressed in Escherichia coli lacking endogenous MetAP by cell based Met-AMC substrate hydrolysis assay
How it was run: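 E. coli carrying a chromosomal amber mutation in EcMetAP and complemented by plasmid-borne MtMetAP1c were grown to exponential phase and washed. Cells were stored in CaCl2/Tris/glycerol at −80 °C. The assay held 150 µM Met-AMC, 5 mM CaCl2 (for permeabilization) and 50 mM Tris pH 7.5, with inhibitor at 12 serial dilutions. Fluorescence (ex 360/em 460) was read every 2 min for 6-8 hr at room temperature. IC50 came from hydrolysis rates.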

[6] = Inhibition of Mycobacterium tuberculosis MetAP1c mediated cell growth of Escherichia coli lacking endogenous MetAP complemented with MtMetAP1c after 72 hrs by resazurin dye reduction method

Row | SMILES | IC50 [1] [µM] | IC50 [2] [µM] | IC50 [3] [µM] | IC50 [4] [µM] | IC50 [5] [µM] | IC50 [6] [µM]
1 | Fc1ccc(CSc2nnc[nH]2)cc1 | > 500 | 2 | 143 | – | – | –
2 | O=C(O)c1ccc(-c2ccccc2Cl)o1 | > 500 | > 500 | 16 | > 500 | – | –
3 | Nc1nnc(SCc2ccc(F)cc2)[nH]1 | > 500 | 0.74 | 18 | 1.3 | 121 | > 1000
4 | Nc1nnc(SCc2ccc(Cl)cc2Cl)[nH]1 | 40 | – | 2 | – | – | –
5 | Cc1ccsc1-c1ccc(O)c(O)c1 | 1.4 | 38 | 14 | 60 | 35 | 89.5
6 | Cc1nc(-c2ccc(O)c(O)c2)cs1 | 3.6 | 76 | 37 | 104 | 20 | 208
7 | O=C(O)c1ccc(-c2cc(Cl)ccc2Cl)o1 | > 500 | > 500 | 14 | > 500 | 623 | > 1000
8 | Cc1ccc(CSc2nnc(N)[nH]2)cc1 | > 500 | 0.69 | 26 | 2.5 | 281 | > 1000
